A word on the Ki: it is a dissociation constant, usually derived from enzyme kinetics or from competition with a known ligand. A high value points to lower affinity. The IC50 is the concentration needed to halve the response being measured. A lower IC50 goes with greater potency in that assay.

The text below walks through data of ChEMBL document CHEMBL1133909, “Piperazine-based CCR5 antagonists as HIV-1 inhibitors. I: 2(S)-methyl piperazine as a key pharmacophore element” (Bioorg Med Chem Lett, 2001).

In experiment [1] the target is T1, C-C chemokine receptor type 5 (Homo sapiens, UniProt P51681). Briefly: Inhibition of [125I]-labeled RANTES binding to C-C chemokine receptor type 5. In short, it runs like this:
(§1)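 Membranes from CHO cells expressing CCR5 incubated 1 h with 125I-RANTES, with or without compound. Counts averaged. IC50 taken as the amount inhibiting 50% of total 125I-RANTES binding. Ki derived from the binding data. Standard error 10%; assay-to-assay variability 2–3 fold.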

The target in experiment [2] is T2, Muscarinic acetylcholine receptor M2 (Homo sapiens, UniProt P08172).
T2 sequence (P08172 whole entry): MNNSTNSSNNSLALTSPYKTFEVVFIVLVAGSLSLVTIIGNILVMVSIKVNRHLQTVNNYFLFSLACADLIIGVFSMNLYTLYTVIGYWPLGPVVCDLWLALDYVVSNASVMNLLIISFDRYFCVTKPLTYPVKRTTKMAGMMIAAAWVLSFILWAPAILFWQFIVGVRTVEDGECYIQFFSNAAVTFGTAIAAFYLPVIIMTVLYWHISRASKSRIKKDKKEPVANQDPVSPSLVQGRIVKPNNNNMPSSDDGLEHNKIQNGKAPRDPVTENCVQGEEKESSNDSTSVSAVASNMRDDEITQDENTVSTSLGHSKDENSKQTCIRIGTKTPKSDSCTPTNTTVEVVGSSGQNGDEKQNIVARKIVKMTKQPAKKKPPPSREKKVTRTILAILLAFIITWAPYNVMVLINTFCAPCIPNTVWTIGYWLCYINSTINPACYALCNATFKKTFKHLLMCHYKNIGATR
Briefly: Affinity for Muscarinic acetylcholine receptor M2.

Experiment [3] can be described thus: Antiviral activity was measured as inhibition of the growth of primary HIV-1 isolate (US-1) in human peripheral blood mononuclear cells. It is filed as functional.
Experiment [4] concerns the target T1, C-C chemokine receptor type 5. Briefly: Ability to inhibit [125I]-labeled RANTES binding to C-C chemokine receptor type 5. The method, boiled down:
as §1

For experiment [5] the target is unchanged. The experiment is described as follows: Ability to inhibit [125I]-labeled RANTES binding to C-C chemokine receptor type 5 expressed in membrane preparation of CHO cells. It is filed as cell membranes. The method, boiled down:
as §1

T1 sequence (P51681 whole entry): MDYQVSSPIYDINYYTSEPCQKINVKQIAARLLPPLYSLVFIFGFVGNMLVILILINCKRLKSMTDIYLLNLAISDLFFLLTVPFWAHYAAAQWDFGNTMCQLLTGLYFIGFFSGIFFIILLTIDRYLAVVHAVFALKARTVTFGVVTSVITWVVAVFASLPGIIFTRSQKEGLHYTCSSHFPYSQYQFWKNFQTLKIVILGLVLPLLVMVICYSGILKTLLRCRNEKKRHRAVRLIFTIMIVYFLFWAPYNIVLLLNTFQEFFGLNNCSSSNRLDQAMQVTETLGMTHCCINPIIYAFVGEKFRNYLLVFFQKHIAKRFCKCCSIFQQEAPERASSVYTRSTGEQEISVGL

Consider `Cc1cccc(C)c1C(=O)N1CCC(N2CCN([C@@H](C)c3ccc(Cc4ccc5c(c4)OCO5)cc3)[C@@H](C)C2)CC1`, for which the Ki in experiment [1] was 18 nM; in experiment [2], 760 nM. The compound also registered an IC50 in experiment [3] of 8 nM.

As to `C[C@H]1CN(C2CCN(C(=O)c3c(Cl)cccc3Cl)CC2)CCN1[C@@H](C)c1ccc(S(=O)(=O)c2ccc3c(c2)OCO3)cc1`, the figures for the Ki in experiment [1] and in experiment [2] were 49 nM and 270 nM, respectively.

In experiment [4], `Cc1cccc(C)c1C(=O)N1CCC(N2CCN([C@@H](C)c3ccc(S(=O)(=O)c4ccc5c(c4)OCO5)cc3)[C@H](C)C2)CC1` had an IC50 of 440 nM. In experiment [2], this compound showed a Ki of 0.8 nM.

For the compound `Cc1cccc(C)c1C(=O)N1CCC(N2CCN([C@@H](C)c3ccc(Cc4cccc(Cl)c4)cc3)[C@@H](C)C2)CC1`, the Ki in experiment [1] was 45 nM; in experiment [2] it was greater than 1400 nM.

For `Cc1cccc(C)c1C(=O)N1CCC(N2CCN(Cc3ccc(Cc4ccc5c(c4)OCO5)cc3)CC2)CC1`, the Ki in experiment [1] turned out to be 352 nM; in experiment [2] it was 497 nM.

Regarding `Cc1cccc(C)c1C(=O)N1CCC(N2CCN(Cc3ccc(Cc4ccc5c(c4)OCO5)cc3)[C@@H](C)C2)CC1`, the Ki was 44 nM in experiment [1] and greater than 40 nM in experiment [2].

In the case of `Cc1cccc(C)c1C(=O)N1CCC(N2CCN(Cc3ccc(S(=O)(=O)c4ccc5c(c4)OCO5)cc3)CC2)CC1`, the Ki was greater than 1300 nM in experiment [1] and 31 nM in experiment [2].

`C[C@H]1CN(C2CCN(C(=O)c3c(F)cccc3F)CC2)CCN1[C@@H](C)c1ccc(S(=O)(=O)c2ccc3c(c2)OCO3)cc1`: the values for the Ki in experiment [1] and in experiment [2] were 230 nM and 352 nM, respectively.

As to `Cc1cccc(C)c1C(=O)N1CCC(N2CCN([C@@H](C)c3ccc(S(=O)(=O)c4ccc5c(c4)OCO5)cc3)CC2)CC1`, the Ki in experiment [1] came to 442 nM; in experiment [2], 1 nM.

Turning to `Cc1cccc(C)c1C(=O)N1CCC(N2CCN(Cc3ccc(S(=O)(=O)c4ccc5c(c4)OCO5)cc3)[C@@H](C)C2)CC1`, the Ki in experiment [1] is 74 nM; in experiment [2], greater than 40 nM.

With `C[C@H]1CN(C2CCN(C(=O)c3c(N)cccc3Cl)CC2)CCN1[C@@H](C)c1ccc(S(=O)(=O)c2ccc3c(c2)OCO3)cc1`, the Ki was found to be 32 nM in experiment [1] and 100 nM in experiment [2].

On to `Cc1cccc(N)c1C(=O)N1CCC(N2CCN([C@@H](C)c3ccc(S(=O)(=O)c4ccc5c(c4)OCO5)cc3)[C@@H](C)C2)CC1`, for which the Ki in experiment [5] stood at 31 nM; in experiment [2], 100 nM.

Turning to `Cc1cccc(C)c1C(=O)N1CCC(N2CCN([C@@H](C)c3ccc(S(=O)(=O)c4ccc5c(c4)OCO5)cc3)[C@@H](C)C2)CC1`, the Ki in experiment [1] amounted to 28 nM; in experiment [2], 485 nM.

The compound `Cc1ccccc1C(=O)N1CCC(N2CCN([C@@H](C)c3ccc(Cc4ccc5c(c4)OCO5)cc3)[C@@H](C)C2)CC1` yielded an IC50 in experiment [4] of 90 nM. The compound also came in with a Ki in experiment [2] of 35 nM.
